Laboratory results published in PMC12744601 (Infection and Drug Resistance, 2025).
Converted amounts (≈) assume the structure as drawn.

System: daptomycin-non-susceptible VRE strain (clinical DRE isolate)
Assay: Minimum inhibitory concentration
Format: cell-based, Enterococcus faecium
Method in brief: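 Clinical daptomycin-non-susceptible VRE isolate from a bloodstream infection. Species identified by VITEK 2. […] Fosfomycin MIC by agar dilution and ceftaroline MIC by broth microdilution. Breakpoints per CLSI.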

| MIC (Enterococcus, VRE) [µg/mL] | Structure (SMILES) | further results |
| --- | --- | --- |
| – | CCCCCCCCCC(=O)N[C@@H](Cc1c[nH]c2ccccc12)C(=O)N[C@H](CC(N)=O)C(=O)N[C@@H](CC(=O)O)C(=O)N[C@@H]1C(=O)NCC(=O)N[C@@H](CCCN)C(=O)N[C@@H](CC(=O)O)C(=O)N[C@H](C)C(=O)N[C@@H](CC(=O)O)C(=O)NCC(=O)N[C@H](CO)C(=O)N[C@@H]([C@H](C)CC(=O)O)C(=O)N[C@@H](CC(=O)c2ccccc2N)C(=O)O[C@@H]1C [Daptomycin, daptomycin] | MIC (broth microdilution, cation-adjusted Mueller-Hinton broth supplemented with 50 mg/mL calcium, clinical DRE isolate): 8 µg/mL (≈ 4.94 µM) |
| > 8 | CCO/N=C(\C(=O)N[C@@H]1C(=O)N2C(C(=O)[O-])=C(Sc3nc(-c4cc[n+](C)cc4)cs3)CS[C@H]12)c1nsc(N)n1 [Ceftaroline, ceftaroline] | – |
| – | CN[C@H](CC(C)C)C(=O)N[C@H]1C(=O)N[C@@H](CC(N)=O)C(=O)N[C@H]2C(=O)N[C@H]3C(=O)N[C@H](C(=O)N[C@H](C(=O)O)c4cc(O)cc(O)c4-c4cc3ccc4O)[C@H](O)c3ccc(c(Cl)c3)Oc3cc2cc(c3O[C@@H]2O[C@H](CO)[C@@H](O)[C@H](O)[C@H]2O[C@H]2C[C@](C)(N)[C@H](O)[C@H](C)O2)Oc2ccc(cc2Cl)[C@H]1O [vancomycin] | MIC (Sensititre GPN3F system, clinical DRE isolate): > 128 µg/mL |
| 128 (≈ 927 µM) | C[C@@H]1O[C@@H]1P(=O)(O)O [Fosfomycin, fosfomycin] | – |
